# According to ChEMBL document CHEMBL4732182, “Design, synthesis and biological evaluation of 2-substituted-6-[(4-substituted-1-piperidyl)methyl]-1H-benzimidazoles as inhibitors of ebola virus infection” (Eur J Med Chem, 2021):
# Active and inactive are the calls of the source. No cut-off for these calls is given here.
# Experiments:
# [1] = test system: Ebolavirus; assay: Antiviral activity against Ebola virus infected in human HuH7 cells assessed as reduction in viral infection pretreated for 2 hrs followed by viral infection and measured after 3 days by ZsGreen fluorescence assay; format: functional, organism-based; conditions: Orthoebolavirus, Huh-7
# [2] = Cytotoxicity against human Huh-7 cells assessed as reduction in cell viability incubated for 3 days by cell-titer glo assay; format: cell-based; conditions: time 3 day
# Procedure, shortened: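 Huh7 cells received compound but no virus, in parallel with the infection assay. Viability was read by CellTiter-Glo luminescence. CC50 was derived from a 4-parameter fit to semi-log concentration-response curves.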
# [3] = Selectivity index, ratio of CC50 for human Huh-7 cells to EC50 for Ebola virus infected in human HuH7 cells; format: toxicity, cell-based; conditions: read-out: Ratio CC50/EC50
# [4] = target: T1, NPC intracellular cholesterol transporter 1 (Homo sapiens) (UniProt O15118); assay: Inhibition of NPC1 in human HeLa cells assessed as increase in cholesterol accumulation in subcellular localization at 5 uM incubated for 24 hrs by filipin-staining based immunofluorescence assay; format: cell-based
# T1 sequence (whole entry): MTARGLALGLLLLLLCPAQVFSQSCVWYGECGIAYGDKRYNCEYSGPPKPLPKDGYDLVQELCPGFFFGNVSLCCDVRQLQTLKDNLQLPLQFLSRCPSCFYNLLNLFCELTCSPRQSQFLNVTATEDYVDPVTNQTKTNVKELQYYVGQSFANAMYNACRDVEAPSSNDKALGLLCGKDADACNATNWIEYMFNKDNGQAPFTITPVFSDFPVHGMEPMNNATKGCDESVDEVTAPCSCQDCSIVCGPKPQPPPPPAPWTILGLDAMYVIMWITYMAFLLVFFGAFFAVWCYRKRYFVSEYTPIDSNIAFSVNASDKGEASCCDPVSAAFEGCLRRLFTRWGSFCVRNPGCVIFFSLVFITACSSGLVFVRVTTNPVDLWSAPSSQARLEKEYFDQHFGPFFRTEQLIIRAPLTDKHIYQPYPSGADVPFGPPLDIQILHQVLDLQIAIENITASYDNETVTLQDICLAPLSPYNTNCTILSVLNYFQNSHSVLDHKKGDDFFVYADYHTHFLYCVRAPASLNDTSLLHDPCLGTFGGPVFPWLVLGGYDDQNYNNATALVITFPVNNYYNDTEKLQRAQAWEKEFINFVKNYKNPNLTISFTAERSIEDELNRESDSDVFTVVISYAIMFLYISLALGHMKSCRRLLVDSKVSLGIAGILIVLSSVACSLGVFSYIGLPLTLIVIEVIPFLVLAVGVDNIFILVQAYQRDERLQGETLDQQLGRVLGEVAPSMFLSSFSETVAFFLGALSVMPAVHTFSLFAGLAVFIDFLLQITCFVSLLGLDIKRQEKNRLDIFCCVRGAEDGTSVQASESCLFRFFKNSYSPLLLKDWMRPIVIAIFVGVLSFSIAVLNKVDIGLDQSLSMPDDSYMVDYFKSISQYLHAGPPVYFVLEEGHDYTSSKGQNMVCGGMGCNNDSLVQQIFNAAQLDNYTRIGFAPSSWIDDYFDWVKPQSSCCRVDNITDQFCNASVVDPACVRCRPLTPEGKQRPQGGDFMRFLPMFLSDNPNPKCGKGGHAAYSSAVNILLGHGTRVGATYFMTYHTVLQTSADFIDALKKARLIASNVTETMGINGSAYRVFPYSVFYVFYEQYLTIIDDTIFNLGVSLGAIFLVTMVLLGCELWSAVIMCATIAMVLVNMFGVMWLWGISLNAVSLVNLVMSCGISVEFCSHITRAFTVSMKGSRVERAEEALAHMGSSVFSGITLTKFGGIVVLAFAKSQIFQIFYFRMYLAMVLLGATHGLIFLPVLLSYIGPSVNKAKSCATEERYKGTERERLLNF
# Procedure, shortened: (§1)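 HeLa cells were exposed to compound for 24 h; DMSO vehicle was 0.1% (v/v) final. They were then stained with 0.5 mg/mL filipin in PBS plus 10% FCS for 2 h at RT and imaged on a high-content imager.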
# [5] = Inhibition of Ebolavirus glycoprotein transfected in human Huh-7 cells cotransfected with HIV luciferase reporter vector expressing plasmid assessed as reduction in virus entry measured after 3 days by Bright-Glo luciferase assay; format: cell-based; conditions: Orthoebolavirus, Huh-7, 72 h
# Procedure, shortened: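 Huh7 cells were preincubated with varying compound concentrations for 1 h at 37 C. HIV-based luciferase reporter particles pseudotyped with EBOV GP were then added. Firefly luciferase activity was measured by Bright-Glo 3 days later.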
# [6] = target: T1, NPC intracellular cholesterol transporter 1 (Homo sapiens); assay: Inhibition of NPC1 in human HeLa cells assessed as increase in cholesterol accumulation in subcellular localization at 1 uM incubated for 24 hrs by filipin-staining based immunofluorescence assay; format: cell-based; procedure, shortened: as §1
Structure (SMILES),EC50 [1],CC50 at 72 h [2],selectivity ratio [3],inhibition [4],EC50 [5],inhibition [6]
CCOP(=O)(Cc1ccc(COc2ccccc2OC2CCN(Cc3ccc4nc(-c5ccc(C(F)(F)F)cc5)[nH]c4c3)CC2)cc1)OCC,1730 nM,3820 nM,2,–,–,–
CCOP(=O)(Cc1cccc(COc2ccccc2CC2CCN(Cc3ccc4nc(-c5cccc(OC(F)(F)F)c5)[nH]c4c3)CC2)c1)OCC,870 nM,4450 nM,5,–,–,–
CCN(CC)CCO[C@H]1CC[C@@]2(C)C(=CC[C@@H]3[C@@H]2CC[C@]2(C)C(=O)CC[C@@H]32)C1,–,–,–,Active,–,–
CN(C)CCOc1ccc(/C(=C(\CCCl)c2ccccc2)c2ccccc2)cc1,380 nM,2500 nM,7,–,–,–
CCOP(=O)(Cc1ccc(COc2ccccc2OC2CCN(Cc3ccc4nc(-c5ccccc5)[nH]c4c3)CC2)cc1)OCC,2950 nM,14700 nM,5,–,–,–
CCOP(=O)(Cc1ccc(COc2ccccc2CC2CCN(Cc3ccc4nc(-c5ccccc5)[nH]c4c3)CC2)cc1)OCC,640 nM,13200 nM,20,–,1350 nM,Active
CCOP(=O)(Cc1ccc(COc2ccccc2OC2CCN(Cc3ccc4nc(-c5cccc(C(F)(F)F)c5)[nH]c4c3)CC2)cc1)OCC,29700 nM,100000 nM,3,–,–,–
CCOP(=O)(Cc1cccc(COc2ccccc2OC2CCN(Cc3ccc4nc(-c5ccc(OC(F)(F)F)cc5)[nH]c4c3)CC2)c1)OCC,1970 nM,4230 nM,2,–,–,–
CCOP(=O)(Cc1ccc(COc2ccccc2OC2CCN(Cc3ccc4nc(-c5ccc(OC(F)(F)F)cc5)[nH]c4c3)CC2)cc1)OCC,1190 nM,4200 nM,4,–,–,–
CCOP(=O)(Cc1cccc(COc2ccccc2CC2CCN(Cc3ccc4nc(-c5ccccc5)[nH]c4c3)CC2)c1)OCC,930 nM,9170 nM,10,–,2920 nM,Active
CCOP(=O)(Cc1cccc(COc2ccccc2OC2CCN(Cc3ccc4nc(-c5ccccc5)[nH]c4c3)CC2)c1)OCC,1880 nM,13100 nM,7,–,–,–
CCOP(=O)(Cc1ccc(COc2ccccc2OC2CCN(Cc3ccc4nc(-c5cccc(OC(F)(F)F)c5)[nH]c4c3)CC2)cc1)OCC,2950 nM,14700 nM,5,–,–,–
